Results reported in ChEMBL document CHEMBL5223087, “First-in-Class Cyclic Temporin L Analogue: Design, Synthesis, and Antimicrobial Assessment” (J Med Chem, 2021).
≈ marks a conversion by molar mass, not a printed value. Calls of active or inactive are those of the source. The rule behind the calls is not given here. Bridge positions count the residues as written; N and C are the ends. Square brackets hold non-standard residues; d marks the D form. Triazole bridges read from a SMILES are 1,4-linked. Peptide text beside a SMILES is read from it. dLys(N3) = [N-]=[N+]=NCCCC[C@@H](N)C(=O)O; Lys(N3) = [N-]=[N+]=NCCCC[C@H](N)C(=O)O; Pra = C#CC[C@H](N)C(=O)O

Columns and labels:
Staphylococcus aureus = assay: Antimicrobial activity against Staphylococcus aureus ATCC 25923 assessed as reduction in bacterial growth incubated for 16 to 18 hrs by microdilution susceptibility test; format: functional; details: time 16-18 hrs
Summary of the method: (§1)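 Broth microdilution in Mueller–Hinton broth. Mid-log bacteria at 1 × 10⁶ CFU/mL final, peptide twofold serial dilutions 100 to 0.78 μM final. Incubated 16–18 h at 37 °C. MIC taken as the lowest concentration giving total (100%) growth inhibition.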

Priestia megaterium = assay: Antimicrobial activity against Bacillus megaterium Bm11 assessed as reduction in bacterial growth incubated for 16 to 18 hrs by microdilution susceptibility test; format: functional; details: time 16-18 hrs; summary of the method: as §1
[1] = tested on: Staphylococcus epidermidis; assay: Antimicrobial activity against Staphylococcus epidermidis ATCC 12228 assessed as reduction in bacterial growth incubated for 16 to 18 hrs by microdilution susceptibility test; format: functional; details: time 16-18 hrs; summary of the method: as §1
Pseudomonas aeruginosa = assay: Antimicrobial activity against Pseudomonas aeruginosa ATCC 27853 assessed as reduction in bacterial growth incubated for 16 to 18 hrs by microdilution susceptibility test; format: functional; details: time 16-18 hrs; summary of the method: as §1
Escherichia coli = assay: Antimicrobial activity against Escherichia coli ATCC 25922 assessed as reduction in bacterial growth incubated for 16 to 18 hrs by microdilution susceptibility test; format: functional; details: time 16-18 hrs; summary of the method: as §1
Acinetobacter baumannii = assay: Antimicrobial activity against Acinetobacter baumannii ATCC 19606 assessed as reduction in bacterial growth incubated for 16 to 18 hrs by microdilution susceptibility test; format: functional; details: time 16-18 hrs; summary of the method: as §1
[2] = Membrano-lytic effect in bacterial inner membrane mimic DOPE/DOPG/CL (63:23:12) large unilamellar vesicles at 5 to 50 uM by varian cary eclipse fluorescence spectrometry analysis; format: cell membranes; details: dose 5-50 µM
HaCaT [3] = assay: Cytotoxicity against human HaCaT cells assessed as reduction in cell viability at 50 uM measured after 2 hrs by MTT assay; format: toxicity, cell-based
Summary of the method: (§2)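 HaCaT keratinocytes seeded at 4 × 10⁴/well in DMEM with 4 mM glutamine and 2% FBS, no antibiotics, overnight at 37 °C, 5% CO2. Medium replaced with peptide-containing DMEMg for 2 or 24 h. MTT 0.5 mg/mL in Hank's buffer 4 h, formazan dissolved in acidified isopropanol, A570. Viability as % of untreated cells; mean of three independent experiments ± SEM.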

[4] = Membrano-lytic effect in bacterial inner membrane mimic DOPG/CL (58:42) large unilamellar vesicles at 50 uM by varian cary eclipse fluorescence spectrometry analysis; format: cell membranes
HaCaT [5] = assay: Cytotoxicity against human HaCaT cells assessed as reduction in cell viability at 50 uM measured after 24 hrs by MTT assay; format: toxicity, cell-based; summary of the method: as §2
[6] = Disaggregation property of compound in LPS at 20 uM after 1 hr by Tht fluorescence based assay; format: physicochemical
Summary of the method: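 Peptide 20 μM incubated 1 h with LPS 1 mg/mL and ThT 25 μM. Aggregation read as ThT emission at 482 nm, excitation 450 nm. ThT alone and peptide alone served as controls.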

[7] = Membrano-lytic effect in bacterial inner membrane mimic DOPE/DOPG/CL (63:23:12) large unilamellar vesicles at 10 uM by varian cary eclipse fluorescence spectrometry analysis; format: cell membranes
HaCaT [8] = assay: Cytotoxicity against human HaCaT cells assessed as reduction in cell viability at 25 uM measured after 2 hrs by MTT assay; format: toxicity, cell-based; summary of the method: as §2

MIC (Staphylococcus aureus) [µM] | MIC (Priestia megaterium) [µM] | MIC [1] [µM] | MIC (Pseudomonas aeruginosa) [µM] | MIC (Escherichia coli) [µM] | MIC (Acinetobacter baumannii) [µM] | Activity [2] | Activity [4] | Activity [6] | Activity [7] | SMILES | Activity (HaCaT [3]) [%] | Activity (HaCaT [5]) [%] | Activity (HaCaT [8]) [%]
> 100 | 100 (≈ 172 µg/mL) | > 100 | > 100 | > 100 | > 100 |  |  |  |  | CCC(C)[C@H](NC(=O)[C@H](CCCNC(=N)N)NC(=O)[C@]1(C)CCC/C=C/CCC[C@](C)(NC(=O)[C@H](Cc2ccccc2)NC(=O)[C@H](Cc2c[nH]c3ccccc23)NC(=O)[C@@H]2CCCN2C(=O)[C@@H](NC(=O)[C@@H](N)Cc2ccccc2)C(C)C)C(=O)N[C@@H](CCCCN)C(=O)N[C@@H](Cc2ccccc2)C(=O)N[C@H](CC(C)C)C(=O)N1)C(=O)N[C@@H](CC(C)C)C(N)=O (stereo partly drawn) |  |  | 
 |  |  | > 100 | > 100 |  | Active | Active | Active | Active | CC[C@H](C)[C@H](NC(=O)[C@H](CCCNC(=N)N)NC(=O)[C@@H]1CCCCn2cc(nn2)C[C@H](NC(=O)[C@H](Cc2ccccc2)NC(=O)[C@H](Cc2c[nH]c3ccccc23)NC(=O)[C@@H]2CCCN2C(=O)[C@@H](NC(=O)[C@@H](N)Cc2ccccc2)C(C)C)C(=O)N[C@@H](CCCCN)C(=O)N[C@@H](Cc2ccccc2)C(=O)N[C@@H](CC(C)C)C(=O)N1)C(=O)N[C@@H](CC(C)C)C(N)=O | < 40 | < 20 | 60
> 100 |  | > 100 | > 100 | > 100 | > 100 |  |  |  |  | CC[C@H](C)[C@@H]1NC(=O)[C@H](CCCNC(=N)N)NC(=O)CNC(=O)[C@H](NC(=O)[C@H](Cc2ccccc2)NC(=O)[C@H](CCCCN)NC(=O)[C@H](CO)NC(=O)[C@H](Cc2ccccc2)NC(=O)[C@H](Cc2c[nH]c3ccccc23)NC(=O)[C@@H]2CCCN2C(=O)[C@@H](NC(=O)[C@@H](N)Cc2ccccc2)C(C)C)CCCCNC(=O)CC[C@@H](C(N)=O)NC1=O |  |  | 
> 100 | > 100 | > 100 | > 100 | > 100 | > 100 |  |  |  |  | CC[C@H](C)[C@H](NC(=O)[C@H](CCCNC(=N)N)NC(=O)CNC(=O)[C@@H](CC(C)C)NC(=O)[C@@H]1CCC(=O)NCCCC[C@H](NC(=O)[C@@H]2CCCN2C(=O)[C@@H](NC(=O)[C@@H](N)Cc2ccccc2)C(C)C)C(=O)N[C@@H](Cc2ccccc2)C(=O)N[C@@H](CO)C(=O)N[C@@H](CCCCN)C(=O)N1)C(=O)N[C@@H](CC(C)C)C(N)=O (H-FVPKFSKE[dL]GRIL-NH2; lactam 4-8) |  |  | 
100 (≈ 167 µg/mL) |  |  | > 100 |  |  |  |  |  |  | CC[C@H](C)[C@H](NC(=O)[C@H](CCCNC(=N)N)NC(=O)[C@@H]1CSSC[C@H](NC(=O)[C@H](Cc2ccccc2)NC(=O)[C@H](Cc2c[nH]c3ccccc23)NC(=O)[C@@H]2CCCN2C(=O)[C@@H](NC(=O)[C@@H](N)Cc2ccccc2)C(C)C)C(=O)N[C@@H](CCCCN)C(=O)N[C@@H](Cc2ccccc2)C(=O)N[C@H](CC(C)C)C(=O)N1)C(=O)N[C@@H](CC(C)C)C(N)=O (H-FVPWFCKF[dL]CRIL-NH2; disulfide 6-10) |  |  | 
 |  |  | > 100 | 25 (≈ 42.6 µg/mL) |  |  |  |  |  | CC[C@H](C)[C@H](NC(=O)[C@H](CCCNC(=N)N)NC(=O)[C@@H]1CCCCNC(=O)CC[C@H](NC(=O)[C@H](Cc2ccccc2)NC(=O)[C@H](Cc2c[nH]c3ccccc23)NC(=O)[C@@H]2CCCN2C(=O)[C@@H](NC(=O)[C@@H](N)Cc2ccccc2)C(C)C)C(=O)N[C@@H](CCCCN)C(=O)N[C@@H](Cc2ccccc2)C(=O)N[C@H](CC(C)C)C(=O)N1)C(=O)N[C@@H](CC(C)C)C(N)=O (H-FVPWFEKF[dL]KRIL-NH2; lactam 6-10) | < 40 | < 20 | 60
> 100 |  | > 100 | > 100 | > 100 | > 100 |  |  |  |  | CC[C@H](C)[C@@H]1NC(=O)[C@H](CCCNC(=N)N)NC(=O)CNC(=O)[C@@H](CC(C)C)NC(=O)[C@H](Cc2ccccc2)NC(=O)[C@H](CCCCN)NC(=O)[C@@H](NC(=O)[C@H](Cc2ccccc2)NC(=O)[C@H](Cc2c[nH]c3ccccc23)NC(=O)[C@@H]2CCCN2C(=O)[C@@H](NC(=O)[C@@H](N)Cc2ccccc2)C(C)C)CCCCNC(=O)CC[C@@H](C(N)=O)NC1=O (H-FVPWFKKF[dL]GRIE-NH2; lactam 6-13) |  |  | 
> 100 |  | > 100 | > 100 | > 100 | > 100 |  |  |  |  | CC(C)C[C@H](NC(=O)[C@@H]1CCC(=O)NCCCC[C@H](NC(=O)[C@H](CCCCN)NC(=O)[C@H](CO)NC(=O)[C@H](Cc2ccccc2)NC(=O)[C@H](Cc2c[nH]c3ccccc23)NC(=O)[C@@H]2CCCN2C(=O)[C@@H](NC(=O)[C@@H](N)Cc2ccccc2)C(C)C)C(=O)N[C@H](CC(C)C)C(=O)NCC(=O)N[C@@H](CCCNC(=N)N)C(=O)N1)C(N)=O (H-FVPWFSKK[dL]GREL-NH2; lactam 8-12) |  |  | 
> 100 |  | > 100 | > 100 |  |  |  |  |  |  | CC(C)C[C@H](NC(=O)[C@@H]1CCCCn2cc(nn2)C[C@H](NC(=O)[C@H](CCCCN)NC(=O)[C@H](CO)NC(=O)[C@H](Cc2ccccc2)NC(=O)[C@H](Cc2c[nH]c3ccccc23)NC(=O)[C@@H]2CCCN2C(=O)[C@@H](NC(=O)[C@@H](N)Cc2ccccc2)C(C)C)C(=O)N[C@H](CC(C)C)C(=O)NCC(=O)N[C@@H](CCCNC(=N)N)C(=O)N1)C(N)=O (H-FVPWFSK[Pra][dL]GR[Lys(N3)]L-NH2; triazole 8-12) |  |  | 
> 100 |  | > 100 | > 100 | > 100 | > 100 |  |  |  |  | CC[C@H](C)[C@@H]1NC(=O)[C@H](CCCNC(=N)N)NC(=O)CNC(=O)[C@@H](CC(C)C)NC(=O)[C@H](Cc2ccccc2)NC(=O)[C@H](CCCCN)NC(=O)[C@@H](NC(=O)[C@H](Cc2ccccc2)NC(=O)[C@H](Cc2c[nH]c3ccccc23)NC(=O)[C@@H]2CCCN2C(=O)[C@@H](NC(=O)[C@@H](N)Cc2ccccc2)C(C)C)Cc2cn(nn2)CCCC[C@@H](C(N)=O)NC1=O (H-FVPWF[Pra]KF[dL]GRI[Lys(N3)]-NH2; triazole 6-13) |  |  | 
> 100 | 100 (≈ 159 µg/mL) | > 100 | > 100 | > 100 | > 100 |  |  |  |  | CC[C@H](C)[C@H](NC(=O)[C@H](CCCNC(=N)N)NC(=O)CNC(=O)[C@H]1CCC(=O)NCCCC[C@H](NC(=O)[C@H](Cc2c[nH]c3ccccc23)NC(=O)[C@@H]2CCCN2C(=O)[C@@H](NC(=O)[C@@H](N)Cc2ccccc2)C(C)C)C(=O)N[C@@H](CO)C(=O)N[C@@H](CCCCN)C(=O)N[C@@H](Cc2ccccc2)C(=O)N1)C(=O)N[C@@H](CC(C)C)C(N)=O (H-FVPWKSKF[dE]GRIL-NH2; lactam 5-9) |  |  | 
> 100 | 100 (≈ 159 µg/mL) | > 100 | > 100 | > 100 | > 100 |  |  |  |  | CC(C)C[C@H](NC(=O)[C@@H]1CCC(=O)NCCCC[C@H](NC(=O)[C@H](Cc2c[nH]c3ccccc23)NC(=O)[C@@H]2CCCN2C(=O)[C@@H](NC(=O)[C@@H](N)Cc2ccccc2)C(C)C)C(=O)N[C@@H](CO)C(=O)N[C@@H](CCCCN)C(=O)N[C@@H](Cc2ccccc2)C(=O)N[C@H](CC(C)C)C(=O)NCC(=O)N[C@@H](CCCNC(=N)N)C(=O)N1)C(N)=O (H-FVPWKSKF[dL]GREL-NH2; lactam 5-12) |  |  | 
> 100 |  | > 100 | > 100 | 100 (≈ 160 µg/mL) | 100 (≈ 160 µg/mL) |  |  |  |  | CC[C@H](C)[C@H](NC(=O)[C@H](CCCNC(=N)N)NC(=O)CNC(=O)[C@H]1CCCCn2cc(nn2)C[C@H](NC(=O)[C@H](Cc2c[nH]c3ccccc23)NC(=O)[C@@H]2CCCN2C(=O)[C@@H](NC(=O)[C@@H](N)Cc2ccccc2)C(C)C)C(=O)N[C@@H](CO)C(=O)N[C@@H](CCCCN)C(=O)N[C@@H](Cc2ccccc2)C(=O)N1)C(=O)N[C@@H](CC(C)C)C(N)=O (H-FVPW[Pra]SKF[dLys(N3)]GRIL-NH2; triazole 5-9) |  |  | 
> 100 |  | > 100 | > 100 | > 100 | > 100 |  |  |  |  | CC[C@H](C)[C@H](NC(=O)[C@H](CCCNC(=N)N)NC(=O)CNC(=O)[C@@H](CC(C)C)NC(=O)[C@@H]1CCCCn2cc(nn2)C[C@H](NC(=O)[C@@H]2CCCN2C(=O)[C@@H](NC(=O)[C@@H](N)Cc2ccccc2)C(C)C)C(=O)N[C@@H](Cc2ccccc2)C(=O)N[C@@H](CO)C(=O)N[C@@H](CCCCN)C(=O)N1)C(=O)N[C@@H](CC(C)C)C(N)=O (H-FVP[Pra]FSK[Lys(N3)][dL]GRIL-NH2; triazole 4-8) |  |  | 
